The entries come from a sample that favours hits as a whole.
NLRP3 yeast inh: inhibitors of NALP3 inflammasome in yeast | Yeast reconstituted NLRP3/ASC/caspase-1, beta-gal luminescence, 24 h | inhibition, % at 10 µM | hit rate 0.39% among 330,000 | AID 2825;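 active = inhibition of 50% or more; inactive = inhibition below 50%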;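 also: plate controls were induced DMSO wells for no effect and uninduced yeast grown without galactose for full effect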
PolyA inh: blocks polyadenylation in yeast reporter cells | S. cerevisiae SKY197-pL101 polyadenylation reporter, beta-gal luminescence; efflux-impaired pdr1/pdr3 knockout yeast; score 100 = 6 SD above DMSO | activity score, % at 12 µM | hit rate 0.02% among 300,000;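 active = lowest replicate activity score at least 50, where 100 means six control SD above control mean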;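 also: yeast exposed to compound for 9 h at 30 °C; higher score means more reporter readthrough which indicates perturbed polyadenylation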
Calb FLC: affects C. albicans growth with fluconazole | growth inhibition, % (no concentration beside the values) | C. albicans CaCi-2 + fluconazole, Alamar Blue growth, 48 h | hit rate 0.57% among 300,000;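 active = growth inhibition above about 58% in most replicates, limit read from the data, passing the limit was not always enough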;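 also: all wells also contain fluconazole at 8 µg/ml as a sub-toxic cotreatment; 0% = median of DMSO wells and 100% = median of geldanamycin control wells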
L major viab: Leishmania major promastigote growth inhibition. Leishmania major promastigotes, resazurin fluorescence viability. inhibition, % at 10 µM. hit rate 9% among 200,000; in the data active = inhibition above about 50%;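 also: promastigotes grown with compound for 44 hours at 28 °C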
NALP1 inh: inhibitors of NALP1 inflammasome in yeast; S. cerevisiae NALP1/ASC/caspase-1 growth, X-gal OD620, 72 h; inhibition, % at 10 µM; hit rate 0.61% among 280,000; in the data active = inhibition mostly above about 24%, no sharp cut-off; inactive = mostly below about 32%
T cruzi inh: blocks replication of Trypanosoma cruzi | T. cruzi beta-gal in NIH3T3, luminescence, 90 h | inhibition, % (test concentration not listed) | hit rate 1.4% among 300,000;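 active = mean inhibition across valid replicates above about 55%, limit read from the data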;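 also: signal also drops with host cell toxicity which is not excluded here; 0% = plate median of DMSO wells and 100% = zero luminescence signal; higher percent means less beta-gal luminescence so fewer parasites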
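Test system: β-gal T. cruzi (Tulahuen C4) inside NIH/3T3 cells / Quantity: 5,000 cells/well / Measured by: luminescence from GalScreen with 0.05% NP40, read after 60 min / Medium: DMEM plus 2% FBS / Measure: parasite load inhibition, % / Reagent: Tulahuen C4 trypomastigotes, 5000/well / Schedule: co-culture of at least 90 h after 3 h attachment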
* hit, by the source's call.

How did COc1cc(NC(=S)N2CCN(S(=O)(=O)c3ccc(C)cc3)CC2)cc(OC)c1 do in these assays?
NLRP3 yeast inh: 1.7; PolyA inh: -12.8; Calb FLC: 1.2; NALP1 inh: 1.7; T cruzi inh: -0.3

Results for Cc1ccc2[nH]c(=O)c(CN(CCc3ccccc3)Cc3nnnn3CC3CCCO3)cc2c1 (configuration not stated) ?
NLRP3 yeast inh: 25.3; PolyA inh: -1.7; Calb FLC: inconclusive; L major viab: 25.4; NALP1 inh: 18.5; T cruzi inh: 7.6

Results for O=S(=O)(c1cc(Cl)ccc1Cl)N1CCN(c2ccccn2)CC1 ?
NLRP3 yeast inh: 18.0; PolyA inh: 8.5; Calb FLC: 11.9; NALP1 inh: -14.1; T cruzi inh: 13.0

What do the screens show for `COC(=O)c1cnc(N2CCCN(S(=O)(=O)c3ccc(C(F)(F)F)cc3)CC2)nc1C(F)(F)F`?
NLRP3 yeast inh: -4.4; PolyA inh: 3.0; Calb FLC: 4.1; NALP1 inh: 7.1; T cruzi inh: 55.3*

Results for CCC(c1nnnn1C(C)(C)C)N(Cc1ccco1)Cc1cc2cccc(C)c2[nH]c1=O (configuration not stated) ?
NLRP3 yeast inh: 8.4; PolyA inh: -0.1; Calb FLC: 8.7; L major viab: 61.5*; NALP1 inh: 6.2; T cruzi inh: 41.2

Results for CN(C(=O)c1ccc(S(=O)(=O)c2cccc(Cl)c2)c([N+](=O)[O-])c1)C1CCCCC1 ?
NLRP3 yeast inh: 3.4; PolyA inh: -17.4; Calb FLC: -2.4; L major viab: 99.6*; NALP1 inh: 21.0; T cruzi inh: -13.6

What do the screens show for `O=C(CCCn1cnc([N+](=O)[O-])n1)Nc1ccc(Cl)c(Cl)c1`?
NLRP3 yeast inh: 18.8; PolyA inh: -10.9; Calb FLC: 19.5; L major viab: 96.8*; NALP1 inh: 6.3; T cruzi inh: 82.3*

Results for Oc1ccc(NCc2cccc(OCc3ccc(F)cc3)c2)cc1 ?
NLRP3 yeast inh: 21.0; PolyA inh: 5.5; Calb FLC: 2.7; L major viab: 21.0; NALP1 inh: 9.3

How did COc1ccc(NC(=O)/C(=C\c2ccc3c(c2)OCO3)NC(C)=O)cc1 do in these assays?
NLRP3 yeast inh: -17.1; PolyA inh: -2.9; Calb FLC: -30.0; L major viab: -5.8; NALP1 inh: 10.6; T cruzi inh: -2.2

Results for CC(=O)N1CC23C=CC(CC2CC12CCCCCC2)O3 (configuration not stated) ?
NLRP3 yeast inh: 23.0; PolyA inh: -30.3; Calb FLC: -4.4; L major viab: 9.4; NALP1 inh: -2.7; T cruzi inh: -4.3

Results for O=C(Nc1ccc(Cl)c(Cl)c1)Nc1ccc(N2CCCC2)c(S(=O)(=O)Nc2ccccc2Cl)c1 ?
NLRP3 yeast inh: 1.0; PolyA inh: 3.1; Calb FLC: 1.4; L major viab: 98.7*; NALP1 inh: 20.9; T cruzi inh: 36.5

How did COc1cc2c(cc1NC(=O)CSc1nnc(Cc3cccs3)n1Cc1ccco1)oc1ccccc12 do in these assays?
NLRP3 yeast inh: 7.4; PolyA inh: 1.5; Calb FLC: -2.7; L major viab: 90.7*; NALP1 inh: 23.0; T cruzi inh: 51.0

What do the screens show for `CC(=O)N(C1=C(Cl)C(=O)c2ccccc2C1=O)C1CCCCC1`?
NLRP3 yeast inh: 17.8; PolyA inh: -5.7; Calb FLC: 31.2; NALP1 inh: 66.2*; T cruzi inh: 57.7*

Results for COc1ccc(C(=O)C(OC(=O)c2ccccc2)c2ccccc2)cc1 (configuration not stated) ?
NLRP3 yeast inh: 15.8; PolyA inh: -27.8; Calb FLC: 2.4; L major viab: 2.7; NALP1 inh: -10.9; T cruzi inh: 24.1

What do the screens show for `COc1ccc(-c2[nH]c(-c3ccccc3)nc2SCC(=O)NC2CCCC2)cc1`?
NLRP3 yeast inh: -3.8; PolyA inh: -5.2; Calb FLC: -0.3; L major viab: 20.4; NALP1 inh: 26.2; T cruzi inh: 2.0

Results for Nc1c(C(=O)Nc2ccccc2F)sc2nc(-c3cccnc3)ccc12 ?
NLRP3 yeast inh: -0.1; PolyA inh: -7.5; Calb FLC: 12.5; T cruzi inh: 8.7

What do the screens show for `O=S(=O)(Cc1ccccc1)NCC1CCCN(Cc2ccc(F)c(F)c2)C1` (configuration not stated)?
NLRP3 yeast inh: 19.1; PolyA inh: -2.9; Calb FLC: -19.0; L major viab: 89.8*; NALP1 inh: -9.0; T cruzi inh: 60.9*

Results for O=C(Nc1ccc2oc(-c3ccccc3Cl)nc2c1)c1ncn[nH]1 ?
NLRP3 yeast inh: 12.4; PolyA inh: -2.7; Calb FLC: 45.7; L major viab: 94.4*; NALP1 inh: 31.7; T cruzi inh: -7.8

Screening data from PubChem BioAssay.
